Hits are enriched below; roughly 3% of the tested compounds scored in any of these assays.
sEH act: activators of human soluble epoxide hydrolase; P34913; purified human sEH enzymatic activity, activator screen; activation, % at 2 µM; actives 0.04% (n = 91,000); in the data active = activation above about 37%
Target sequence (P34913 whole entry, looked up): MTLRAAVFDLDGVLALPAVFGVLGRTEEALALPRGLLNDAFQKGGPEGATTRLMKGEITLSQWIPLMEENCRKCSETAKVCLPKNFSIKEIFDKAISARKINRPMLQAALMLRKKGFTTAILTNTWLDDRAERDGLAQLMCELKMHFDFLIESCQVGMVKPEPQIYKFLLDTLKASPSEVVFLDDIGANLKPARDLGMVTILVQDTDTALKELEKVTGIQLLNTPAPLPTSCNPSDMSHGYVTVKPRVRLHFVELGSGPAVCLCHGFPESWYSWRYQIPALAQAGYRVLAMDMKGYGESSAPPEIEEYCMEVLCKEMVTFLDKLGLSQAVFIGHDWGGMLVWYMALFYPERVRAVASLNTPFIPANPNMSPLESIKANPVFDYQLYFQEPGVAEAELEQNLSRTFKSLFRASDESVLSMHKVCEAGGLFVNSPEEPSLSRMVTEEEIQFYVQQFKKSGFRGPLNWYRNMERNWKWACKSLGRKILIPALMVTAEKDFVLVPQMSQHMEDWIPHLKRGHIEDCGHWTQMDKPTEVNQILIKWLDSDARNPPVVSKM
BB579 growth dn: yeast BB579 growth reduction in restrictive medium; actives 0.51% (n = 140,000); S. cerevisiae BB579 growth, OD615, 48 h; inhibition, % at 10 µM; AID 804;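 active = inhibition above a set limit, 3 SD over the mean compound inhibition, cut at about 44% in these data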
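System: Saccharomyces cerevisiae DeaD strain BB579, replicative lifespan model yeast | Buffer or medium: Restrictive glucose-based CSMM-D medium | Times: 4 h preincubation and 48 h exposure at 30 °C | Detection: OD615 turbidity measurement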
sEH inhibitor: blocks human soluble epoxide hydrolase activity | AID 707 | inhibition, % at 2 µM | recombinant human sEH enzymatic activity assay | actives 0.34% (n = 91,000) | P34913; in the data active = inhibition above about 80%
Yeast life ext: yeast lifespan extension; S. cerevisiae growth with nicotinamide, OD615; deaD strain in restrictive glucose medium; inhibition of the nicotinamide effect, % at 10 µM; actives 0.68% (n = 130,000); AID 775;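 active = inhibition above a set limit, placed 3 SD over the median of all compounds, cut at about 26% in these data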;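 also: 0% = nicotinamide-treated wells and 100% = cells grown without nicotinamide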
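Assay system: engineered S. cerevisiae DeaD replicative-lifespan strain, galactose-grown log-phase cells; Buffer or medium: CSMM-D glucose medium, restrictive; Probe or stimulus: nicotinamide 1.5 mM; Compound: single dose 10 µM compound, 0.25% DMSO; Schedule: 4 h preincubation then 48 h treatment at 30 °C; Technique: OD615 measurement.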
Measles CPE: protection of cells from measles virus; actives 1.5% (n = 140,000); AID 841; Measles virus-infected cells, CPE protection, absorbance; protection (pct of control), % at 4 µM; in the data active = protection mostly above about 24%, no sharp cut-off; inactive = mostly below about 26%
sdo1 growth: restores growth of sdo1-depleted yeast. S. cerevisiae sdo1-depleted JHY4D growth rescue, OD600 30 h; active compounds read high; pdr5 snq2 efflux-pump mutant strain. z-score at 10 µM. actives 0.21% (n = 140,000). AID 817;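 active = z-score above 3 at both the 24 hr and the 30 hr optical density reads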;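 also: z-score against mean and SD of all compound wells on the same plate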
Numbers without * were called inactive; [ ] = another dose, or the depositor's remark.

How did COC(=O)Cc1c(O)ccn(Cc2cccc3ccccc23)c1=O do in these assays?
sEH act: -5; BB579 growth dn: -69; sEH inhibitor: 8; Yeast life ext: 21; Measles CPE: 19; sdo1 growth: -0.3

What do the screens show for `CCC(NS(=O)(=O)c1ccc(C)cc1)C(=O)O` (stereo not drawn)?
sEH act: -2; BB579 growth dn: -35; sEH inhibitor: 1; Yeast life ext: -1; Measles CPE: 30; sdo1 growth: -0.02

What do the screens show for `Cc1nnc(Sc2nc3ccccc3o2)c2ccccc12`?
sEH act: 15; BB579 growth dn: 1; sEH inhibitor: -17; Yeast life ext: -7; Measles CPE: 26*; sdo1 growth: -0.4

How did COC(=O)CSc1nnc(Cc2cc(=O)[nH]c(=O)[nH]2)n1-c1cccc(OC)c1 do in these assays?
sEH act: 1; BB579 growth dn: -23; sEH inhibitor: -3; Yeast life ext: -20; Measles CPE: 23; sdo1 growth: 1.5

What do the screens show for `Cc1ccc(SCC(=O)Nc2cccc(NC(=O)c3ccco3)c2)cc1`?
sEH act: 2; BB579 growth dn: -49; sEH inhibitor: 1; Yeast life ext: -14; Measles CPE: 9; sdo1 growth: -0.83

What do the screens show for `CN(C)c1ccc(C(=O)c2ccccc2)cc1`?
sEH act: -1; BB579 growth dn: -4; sEH inhibitor: 0; Yeast life ext: -8; Measles CPE: 44*; sdo1 growth: 0.58

What do the screens show for `CCOC(=O)CSc1nc2cc(C(=O)N3CCCC3)ccc2c(=O)n1Cc1ccccc1`?
sEH act: 6; BB579 growth dn: -7; sEH inhibitor: -6; Yeast life ext: -8; Measles CPE: 25*; sdo1 growth: 0.13

What do the screens show for `O=C(CSc1nnc(-c2ccccc2NC(=O)c2ccccc2)o1)OC1CCCCC1`?
sEH act: -2; sEH inhibitor: 4

What do the screens show for `CCOC(=O)C1CCN(c2c([N+](=O)[O-])c(C(Cl)Cl)nn2-c2ccccc2)CC1`?
sEH act: -5; BB579 growth dn: -17; sEH inhibitor: 3; Yeast life ext: 2; Measles CPE: 10; sdo1 growth: 0.67

How did C/C(N)=C(/C#N)C(=O)CSc1nc(C2CCCCC2)n(-c2ccccc2)n1 do in these assays?
BB579 growth dn: 13; Yeast life ext: 59*; Measles CPE: 1; sdo1 growth: -1.6

What do the screens show for `Cc1cccc2sc(NC(=O)CSCc3ccccc3)nc12`?
sEH act: -12; BB579 growth dn: -41; sEH inhibitor: 12; Yeast life ext: -18; Measles CPE: 36; sdo1 growth: -0.77

How did O=C(CSc1ncnc2c1nnn2-c1ccc(F)cc1)N1CCN(c2ccccc2)CC1 do in these assays?
sEH act: -3; sEH inhibitor: -1

How did CSc1nc(N)c2c(C)c(C)sc2n1 do in these assays?
BB579 growth dn: -46; Yeast life ext: -5; Measles CPE: 4; sdo1 growth: 0.78

How did COc1ccc(CCNC(=O)c2cc(-c3ccccc3OC)on2)cc1OC do in these assays?
sEH act: -14; BB579 growth dn: -22; sEH inhibitor: 11; Yeast life ext: -2; Measles CPE: 45*; sdo1 growth: -1.1

Results for Cc1cc(C)nc(SCc2nnc(SCC(=O)Nc3nccs3)n2Cc2ccco2)n1 ?
sEH act: 6; BB579 growth dn: -44; sEH inhibitor: -7; Yeast life ext: -3; Measles CPE: 41*; sdo1 growth: -0.04

Results for O=C(NC(c1ccc(Cl)cc1)c1c(O)ccc2ccccc12)c1ccccc1 (stereo not drawn) ?
BB579 growth dn: -20; Yeast life ext: -1; Measles CPE: 42*; sdo1 growth: -0.97

What do the screens show for `FC(F)(F)c1cc(C(F)(F)F)c2ccc(Oc3ccccc3)nc2n1`?
sEH act: 0; BB579 growth dn: -53; sEH inhibitor: -2; Yeast life ext: -18; Measles CPE: 43*; sdo1 growth: -0.2

What do the screens show for `COc1cc2c(cc1OC)C(C(=O)N1CCN(c3ccccc3)CC1)C(c1cccs1)N(C)C2=O` (stereo not drawn)?
sEH act: -19; BB579 growth dn: -15; sEH inhibitor: 20; Yeast life ext: -10; Measles CPE: 1; sdo1 growth: 0.3

What do the screens show for `CCOc1ccc(/C=C/C(=O)c2c(O)c3ccccc3oc2=O)cc1`?
sEH act: 10; BB579 growth dn: -71; sEH inhibitor: -4; Yeast life ext: 80*; Measles CPE: 5; sdo1 growth: 0.05

How did COc1ccc(CCN2C(=O)CC(NNC(=O)c3ccc(F)cc3)C2=O)cc1OC (stereo not drawn) do in these assays?
BB579 growth dn: -14; Yeast life ext: -7; Measles CPE: 8; sdo1 growth: 0.99

How did COc1ccccc1Nc1nc2nonc2nc1N1CCC(C)CC1 do in these assays?
BB579 growth dn: -20; Yeast life ext: 3; Measles CPE: 78*; sdo1 growth: -0.93

What do the screens show for `CC1(C)CC2CC(C)(CN2C(=O)COC(=O)c2ccc(Cl)c(N)c2)C1` (stereo not drawn)?
sEH act: -2; BB579 growth dn: -15; sEH inhibitor: 2; Yeast life ext: -2; Measles CPE: 11; sdo1 growth: -1

What do the screens show for `COc1ccccc1N1C(=O)c2cccc3c(C(=O)O)ccc(c23)C1=O`?
sEH act: 5; BB579 growth dn: 15; sEH inhibitor: -5; Yeast life ext: -9; Measles CPE: 20; sdo1 growth: 0.56

How did Cc1nnc(SCC(=O)Nc2nc(C(C)(C)C)cs2)s1 do in these assays?
sEH act: -10; BB579 growth dn: -17; sEH inhibitor: 13; Yeast life ext: -4; Measles CPE: 54*; sdo1 growth: 0.07

Results for CC(C)C(=O)Nc1ccc(C(=O)N2CCCCCC2)cc1 ?
sEH act: 8; BB579 growth dn: -43; sEH inhibitor: -10; Yeast life ext: -2; Measles CPE: 39*; sdo1 growth: 0.16

What do the screens show for `Cc1ccc(C(=O)NC(c2ccccc2)C(Cl)Cl)cc1` (stereo not drawn)?
BB579 growth dn: -27; Yeast life ext: -4; Measles CPE: 5; sdo1 growth: 0.79

What do the screens show for `CCOc1cccc(CNCCO)c1OCc1ccc(Cl)cc1Cl`?
BB579 growth dn: -1; Yeast life ext: -3; Measles CPE: 9; sdo1 growth: 0.81

What do the screens show for `Cc1ccc(CN2CC34C=CC(O3)C(C(=O)NCc3ccco3)C4C2=O)cc1` (stereo not drawn)?
sEH act: 2; BB579 growth dn: -28; sEH inhibitor: -2; Yeast life ext: -6; Measles CPE: 30*; sdo1 growth: -0.17

Results for CCNc1nnc(-c2ccc(C)cc2)o1 ?
BB579 growth dn: -24; Yeast life ext: -13; Measles CPE: 39*; sdo1 growth: -0.43

How did CCOC(=O)CNC1CC(=O)N(c2cccc(Cl)c2)C1=O (stereo not drawn) do in these assays?
sEH act: -4; BB579 growth dn: -19; sEH inhibitor: 2; Yeast life ext: 2; Measles CPE: 10; sdo1 growth: 2.4
